Activity calls are given as the source filed them. The rule behind the calls is not given here.

As a reminder, the inhibition is the relative decrease from the control value, in per cent. Read a low inhibition as a weak effect. As usually defined, the IC50 is the point on the concentration scale where inhibition reaches its midpoint.

The subject of one data set is Priestia megaterium. In words: Antibacterial activity against Bacillus megaterium at 1 mg/ml by agar diffusion assay. The format is functional, organism-based. In a few lines:
(§1)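 Agar diffusion assay with test solution at 1 mg/mL. Organisms: bacteria Bacillus megaterium and Escherichia coli; fungi Microbotryum violaceum, Eurotium rubrum and Mycotypha microspora; green microalga Chlorella fusca.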
(In agar diffusion tests the substance spreads into inoculated agar from a disc or well.)

The target in data set [1] is T1, Quinone oxidoreductase (Mus musculus) (UniProt P47199).
T1 sequence (whole entry): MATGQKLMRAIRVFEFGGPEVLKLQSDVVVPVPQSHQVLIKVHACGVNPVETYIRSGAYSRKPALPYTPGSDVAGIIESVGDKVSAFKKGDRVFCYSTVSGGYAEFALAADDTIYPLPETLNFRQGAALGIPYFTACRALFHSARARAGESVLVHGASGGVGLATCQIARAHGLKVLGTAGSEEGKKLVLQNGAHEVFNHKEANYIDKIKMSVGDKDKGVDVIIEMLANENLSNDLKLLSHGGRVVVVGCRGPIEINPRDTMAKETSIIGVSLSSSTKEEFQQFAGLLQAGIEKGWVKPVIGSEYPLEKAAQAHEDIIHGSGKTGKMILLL
In words: Ratio of compound to sulforaphane level required to double NADPH-quinone reductase activity in mouse Hepa-1c1c7 cells. The format is cell-based.

The subject of the next data set is Escherichia coli. In words: Antibacterial activity against Escherichia coli at 1 mg/ml by agar diffusion assay. The format is functional, organism-based. The procedure, abridged: as §1
Data set [2] is described as follows: Antioxidant activity assessed as superoxide anion radical scavenging activity up to 50 uM. The format is functional. The procedure, abridged: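 Superoxide anion radicals generated by xanthine oxidase oxidising hypoxanthine to uric acid. Scavenging tested at concentrations up to 50 µM.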
For a further data set, the system named is Microbotryum violaceum. In words: Antifungal activity against Microbotryum violaceum at 1 mg/ml by agar diffusion assay. Type of data set: functional, organism-based. The procedure, abridged: as §1
Another data set concerns Mycotypha microspora. In words: Antifungal activity against Mycotypha microspora at 1 mg/ml by agar diffusion assay. The format is functional, organism-based. The procedure, abridged:
as §1

A short description of data set [3]: Antioxidant activity assessed as AAPH radical scavenging activity at 1 uM. The format is functional. In a few lines:
(§2)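 Oxygen radical absorbance capacity (ORAC) assay. AAPH generates peroxyl radicals, and trolox, the water-soluble vitamin E analogue, serves as reference. Compounds tested at 1 µM.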

The target in data set [4] is Prostaglandin G/H synthase 1 (Homo sapiens) (UniProt P23219). In words: Inhibition of COX1 at 100 uM. In a few lines:
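COX-1 enzymatic activity used as a marker of tumour promotion. Compounds tested at 100 µM.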

In another data set the target is T2, Aromatase (Homo sapiens, UniProt P11511).
T2 sequence (P11511 whole entry): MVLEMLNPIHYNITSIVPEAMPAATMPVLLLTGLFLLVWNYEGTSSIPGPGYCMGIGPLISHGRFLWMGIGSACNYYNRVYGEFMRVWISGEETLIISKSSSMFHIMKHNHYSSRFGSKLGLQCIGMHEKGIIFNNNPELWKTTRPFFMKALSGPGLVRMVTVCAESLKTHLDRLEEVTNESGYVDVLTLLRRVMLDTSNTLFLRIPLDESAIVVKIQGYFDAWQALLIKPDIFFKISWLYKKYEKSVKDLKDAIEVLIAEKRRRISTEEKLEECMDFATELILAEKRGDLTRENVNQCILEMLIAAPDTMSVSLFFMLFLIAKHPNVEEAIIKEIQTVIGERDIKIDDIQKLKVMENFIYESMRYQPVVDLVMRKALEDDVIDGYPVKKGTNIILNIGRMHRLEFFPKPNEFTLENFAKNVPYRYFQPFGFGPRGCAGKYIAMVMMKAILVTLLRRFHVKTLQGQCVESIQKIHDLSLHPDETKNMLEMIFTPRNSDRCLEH
In words: Inhibition of human recombinant aromatase. The settings on record: for Activity: human. The procedure, abridged: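 Human recombinant CYP19 (aromatase) with O-benzylfluorescein benzyl ester (DBF) as substrate.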

In data set [5] the test system is Radical scavenging activity. In words: Antioxidant activity assessed as DPPH radical scavenging activity up to 250 uM. The format is functional.
For another data set, the system named is Aspergillus ruber. In words: Antifungal activity against Eurotium rubrum at 1 mg/ml by agar diffusion assay. Type of data set: functional, organism-based. In a few lines: as §1
Data set [6] can be described thus: Cytotoxicity against mouse Hepa-1c1c7 cells by MTT assay. The format is cell-based. For orientation: Formazan colour is commonly taken as a measure of viable cells.
In a further data set the test system is [Chlorella] fusca. In words: Antialgal activity against Chlorella fusca at 1 mg/ml by agar diffusion assay. The format is functional, organism-based. The settings on record: Scenedesmus fuscus. In a few lines: as §1
Data set [7] in a line: Inhibition of CYP1A in beta-naphthoflavone-stimulated rat […] cells assessed as dealkylation of 3-cyano-7-ethoxycoumarin to 3-cyano-7-hydroxyciumarin. The format is ADME, cell-based. As to conditions: for IC50: Rattus norvegicus; for Activity: rat. In a few lines:
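Rat hepatoma H4IIE cells induced with β-naphthoflavone, then homogenised. CYP1A activity measured as dealkylation of 3-cyano-7-ethoxycoumarin to fluorescent 3-cyano-7-hydroxycoumarin, over a dose range. α-Naphthoflavone serves as positive control. IC50 is given as mean ± SD, n = 3.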

A short description of data set [8]: Antioxidant activity assessed as AAPH radical scavenging activity. The format is functional. In a few lines: as §2

Prostaglandin G/H synthase 1 (Homo sapiens), sequence (P23219 whole entry): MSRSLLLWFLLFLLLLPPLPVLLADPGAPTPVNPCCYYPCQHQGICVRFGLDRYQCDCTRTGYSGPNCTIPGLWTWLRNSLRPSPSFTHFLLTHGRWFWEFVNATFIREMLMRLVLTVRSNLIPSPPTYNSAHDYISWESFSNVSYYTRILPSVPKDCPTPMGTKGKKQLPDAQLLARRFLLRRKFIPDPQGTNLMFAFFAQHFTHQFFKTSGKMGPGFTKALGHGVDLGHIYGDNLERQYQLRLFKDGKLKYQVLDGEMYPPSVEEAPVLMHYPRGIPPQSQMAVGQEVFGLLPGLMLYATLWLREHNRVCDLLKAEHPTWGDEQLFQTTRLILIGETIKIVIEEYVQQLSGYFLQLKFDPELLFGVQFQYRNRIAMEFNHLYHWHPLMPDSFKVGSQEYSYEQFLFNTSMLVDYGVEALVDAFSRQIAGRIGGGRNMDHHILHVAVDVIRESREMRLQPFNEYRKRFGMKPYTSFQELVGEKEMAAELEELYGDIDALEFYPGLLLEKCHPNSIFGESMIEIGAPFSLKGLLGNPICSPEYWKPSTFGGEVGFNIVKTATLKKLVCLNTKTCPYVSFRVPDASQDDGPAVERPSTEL

Consider `Cc1cc(O)c2c(c1-c1ccc3c(c1O)C(=O)C[C@](C)([C@@H]1OC(=O)C[C@@H]1C)O3)O[C@](C)([C@@H]1OC(=O)C[C@H]1O)CC2=O` [MONODICTYOCHROMONE A], for which the result (in the data set on Priestia megaterium; with Escherichia coli; in data set [2]; in the data set on Microbotryum violaceum; with Mycotypha microspora; in data set [5]) was inactive. Besides, the outcome (in the data set with Aspergillus ruber; in [Chlorella] fusca) was inactive. In addition, the Ratio in data set [1] was 100. Also, in data set [3], the result was Active. The inhibition in [4] is < 50%. In addition, the IC50 at Aromatase is 24.4 µM; in data set [6] it was > 50 µM; in data set [7] it was 5.3 µM. Also, the Activity result (on Aromatase; in data set [7]) was “Dose-dependent effect” throughout.

As for `Cc1cc2c(c(O)c1-c1ccc3c(c1O)C(=O)C[C@](C)([C@@H]1OC(=O)C[C@@H]1C)O3)C(=O)C[C@@](C)([C@@H]1OC(=O)C[C@H]1O)O2` [MONODICTYOCHROMONE B], the result (in the data set with Priestia megaterium; in the data set on Escherichia coli; in data set [2]; with Microbotryum violaceum; in the data set with Mycotypha microspora; in data set [5]) was inactive. In addition, the result (with Aspergillus ruber; in [Chlorella] fusca) was inactive. In addition, in [1], the Ratio turned out to be 100. Moreover, the result in data set [3] was Active. In addition, in data set [4], the inhibition was < 50%. Besides, the IC50 was 16.5 µM on Aromatase, > 50 µM in data set [6] and 7.5 µM in data set [7]. For the same molecule, the Activity entry (at Aromatase; in [7]) was “Dose-dependent effect” in each case.

Turning to `Cc1c(C)c2c(c(C)c1O)CCC(C)(C(=O)O)O2` (stereo not drawn), the result in data set [8] was Active.

Values taken from ChEMBL document CHEMBL1154137, “Monodictyochromes A and B, dimeric xanthone derivatives from the marine algicolous fungus Monodictys putredinis” (J Nat Prod, 2008).
